Assay results collected from several papers.
Each line is one published result; the experiments were not run side by side.

Compound	target or system	assay	system	setting	measurement	value
O=[N+]([O-])c1ccc(Oc2cccc3cccnc23)c([N+](=O)[O-])c1	WI-38	cell growth or viability, MTT		48 h	CC50	243 µM
CCC[C@@](N)(CO)CCc1ccc(OCCCCCC(C)C)cc1			dog, plasma	intravenous, 0.25 mg/kg	C0	36 nM
Cc1cc(NC2CCN(C(=O)OC3CCN(C(=O)/C=C/CN(C)C)C3)CC2)n2ncc(C(C)C)c2n1 (stereo not shown)		general toxicity	rat	oral, multiple doses, once daily	MTD	6 mg/kg
C#C[C@]1(CO)O[C@@H](n2cnc3c(N)nc(F)nc32)C[C@@H]1O		general toxicity	rat	oral, multiple doses	NOAEL	≥ 50 mg/kg/day
COc1c2ccoc2cc2oc(=O)ccc12	WI-38	cell growth or viability, WST-1		48 h	IC50	86.3 µM
O=C(Nc1ncc([N+](=O)[O-])s1)c1ccccc1O	RPE	cell growth or viability		48 h	CC50	≥ 30 µM
Cc1cc(C)nc(Nc2ncc(C(=O)NCCc3c(C)[nH]c4ccccc34)cn2)c1		metabolic stability	dog, liver microsomes	1 µM	half-life	10 min
Cc1nc2ccccc2n(-c2ccc([N+](=O)[O-])cc2[N+](=O)[O-])c1=O	WI-38	cell growth or viability, MTT		48 h	CC50	61.2 µM
O=C1N=C(N2CCCCN2)S/C1=C\c1ccc(F)cc1OC(=O)N1CCCC1		general toxicity	Sprague-Dawley rat	oral, multiple doses	NOAEL	2000 mg/kg/day
N=c1c2c(-c3ccccc3)c(-c3ccccc3)n(Cc3ccccc3)c2ncn1[C@H]1CC[C@H](O)CC1			male cynomolgus monkey, plasma	intravenous, 0.5 mg/kg, single dose	clearance	0.6 mL/min/kg
O=c1c(O[C@@H]2O[C@H](CO)[C@@H](O)[C@H](O)[C@H]2O)c(-c2ccc(O)cc2)oc2cc(O)cc(O)c12	WI-38	cell growth or viability, WST-1			IC50	113 µM
O=C(O)c1cn(Cc2ccc(F)cc2)c2ccccc12	UDP-glucuronosyltransferase 1A10 (UGT1A10, Homo sapiens, UniProt Q9HAW8)	enzyme activity, substrate			Km	38 µM
O=C1Nc2c(C(F)(F)F)cccc2[C@@]1(c1ccc(O)cc1)c1ccc(OC(F)(F)F)cc1		general toxicity	Sprague-Dawley rat	intravenous	MTD	10 to 20 mg/kg
